pEC50: −log10 of the molar value.
Columns and labels:
[1] = target: T1, Sulfonylurea receptor 2, Kir6.2 (Homo sapiens, UniProt O60706+Q14654); experiment: (§1) Ability to open human urinary bladder Kir6.2 channel containing SUR2B in Ltk cells by FLIPR assay; type: functional, cell-based
Method in brief: (§2)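 Ltk- cells stably transfected with the Kir6.2/SUR2B exon 17- splice variant. Membrane potential was followed with DiBAC dye in a 96-well cell-based kinetic fluorescence (FLIPR) assay. The highest concentration tested was 10 µM. Each compound's maximal fluorescence response was expressed as % of the response to the reference opener.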

[2] = target: T1, Sulfonylurea receptor 2, Kir6.2; experiment: Activity against pig bladder KATP channel opening assessed as ability to relax spontaneous bladder contraction; type: functional, Sus scrofa; settings: target entry is the homologue from another species
Method in brief: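 Spontaneously contracting detrusor strips were taken from near the trigonal region of Landrace pig bladder. Increasing concentrations of test agent were applied, and the reduction in area under the curve (AUC) of the spontaneous contractions was measured.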

[3] = target: T1, Sulfonylurea receptor 2, Kir6.2; experiment: (§3) Activity against pig bladder KATP channel opening assessed as ability to relax field-stimulated pig detrusor; type: functional, Sus scrofa; settings: target entry is the homologue from another species
[4] = target: T2, Sulfonylurea receptor 2, Kir6.2 (Homo sapiens) (UniProt Q14654+O60706); experiment: Ability to open human urinary bladder Kir6.2 containing SUR2B in Ltk cells by FLIPR assay relative to P1075; type: functional, cell-based; method in brief: as §2
[5] = target: T2, Sulfonylurea receptor 2, Kir6.2 (Homo sapiens); experiment: Activity against pig bladder KATP channel opening assessed as ability to relax field-stimulated pig detrusor relative to P1075; type: functional; settings: Sus scrofa; target entry is the homologue from another species
[6] = target: T2, Sulfonylurea receptor 2, Kir6.2 (Homo sapiens); experiment: Activity against pig bladder KATP channel opening assessed as ability to relax spontaneous bladder contraction relative to P1075; type: functional; settings: Sus scrofa; target entry is the homologue from another species
[7] = target: T2, Sulfonylurea receptor 2, Kir6.2 (Homo sapiens); experiment: as §1; type: functional, cell-based; settings: filed as partial agonist; method in brief: as §2
[8] = target: T2, Sulfonylurea receptor 2, Kir6.2 (Homo sapiens); experiment: as §3; type: functional; settings: Sus scrofa; filed as agonist; target entry is the homologue from another species
[9] = tested on: Rattus norvegicus; experiment: Activity against spontaneous myogenic bladder contraction in partial outlet obstructed rat measured as reduction in AUC at 0.3 umol/kg, iv; type: functional; design: scale not given: the % may be the effect or the level left
[10] = tested on: Rattus norvegicus; experiment: Activity against volume-induced reflex neurogenic bladder contraction in urethral ligated rat measured as reduction in AUC at 0.3 umol/kg, iv; type: functional, Urinary bladder; design: scale not given: the % may be the effect or the level left
[11] = tested on: Rattus norvegicus; experiment: Activity against volume-induced reflex neurogenic bladder contraction in urethral ligated rat measured as reduction in MAP at 3 umol/kg, iv; type: functional, Urinary bladder; design: scale not given: the % may be the effect or the level left
[12] = tested on: Rattus norvegicus; experiment: Activity against spontaneous myogenic bladder contraction in partial outlet obstructed rat measured as reduction in MAP at 0.03 umol/kg, iv; type: functional; design: scale not given: the % may be the effect or the level left
[13] = tested on: Rattus norvegicus; experiment: Activity against volume-induced reflex neurogenic bladder contraction in urethral ligated rat measured as reduction in AUC at 3 umol/kg, iv; type: functional, Urinary bladder; design: scale not given: the % may be the effect or the level left
[14] = tested on: Rattus norvegicus; experiment: Activity against volume-induced reflex neurogenic bladder contraction in urethral ligated rat measured as reduction in MAP at 1 umol/kg, iv; type: functional, Urinary bladder; design: scale not given: the % may be the effect or the level left
[15] = tested on: Rattus norvegicus; experiment: Activity against spontaneous myogenic bladder contraction in partial outlet obstructed rat measured as reduction in AUC at 1 umol/kg, iv; type: functional; design: scale not given: the % may be the effect or the level left
[16] = tested on: Rattus norvegicus; experiment: Activity against spontaneous myogenic bladder contraction in partial outlet obstructed rat measured as reduction in MAP at 1 umol/kg, iv; type: functional; design: scale not given: the % may be the effect or the level left
[17] = tested on: Rattus norvegicus; experiment: Activity against spontaneous myogenic bladder contraction in partial outlet obstructed rat measured as reduction in AUC at 0.1 umol/kg, iv; type: functional; design: scale not given: the % may be the effect or the level left
[18] = tested on: Rattus norvegicus; experiment: Activity against spontaneous myogenic bladder contraction in partial outlet obstructed rat measured as reduction in MAP at 0.1 umol/kg, iv; type: functional; design: scale not given: the % may be the effect or the level left
[19] = tested on: Rattus norvegicus; experiment: Activity against volume-induced reflex neurogenic bladder contraction in urethral ligated rat measured as reduction in MAP at 0.3 umol/kg, iv; type: functional, Urinary bladder; design: scale not given: the % may be the effect or the level left
[20] = tested on: Rattus norvegicus; experiment: Activity against spontaneous myogenic bladder contraction in partial outlet obstructed rat measured as reduction in AUC at 0.03 umol/kg, iv; type: functional; design: scale not given: the % may be the effect or the level left
[21] = tested on: Rattus norvegicus; experiment: Activity against spontaneous myogenic bladder contraction in partial outlet obstructed rat measured as reduction in MAP at 0.3 umol/kg, iv; type: functional; design: scale not given: the % may be the effect or the level left
[22] = tested on: Rattus norvegicus; experiment: Activity against volume-induced reflex neurogenic bladder contraction in urethral ligated rat measured as reduction in AUC at 1 umol/kg, iv; type: functional, Urinary bladder; design: scale not given: the % may be the effect or the level left

T1 sequence (Q14654 whole entry, canonical isoform): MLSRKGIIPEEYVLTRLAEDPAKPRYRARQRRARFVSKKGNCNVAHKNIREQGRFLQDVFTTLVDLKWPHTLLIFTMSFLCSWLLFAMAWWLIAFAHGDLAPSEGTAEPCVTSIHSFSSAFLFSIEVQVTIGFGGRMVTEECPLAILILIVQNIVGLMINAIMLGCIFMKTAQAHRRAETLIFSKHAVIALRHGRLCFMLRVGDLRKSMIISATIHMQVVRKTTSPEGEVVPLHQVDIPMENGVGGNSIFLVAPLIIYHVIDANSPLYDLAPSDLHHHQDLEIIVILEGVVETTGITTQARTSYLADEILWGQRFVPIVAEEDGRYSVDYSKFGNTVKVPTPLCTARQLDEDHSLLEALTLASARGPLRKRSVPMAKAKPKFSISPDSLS
T1 sequence (O60706 whole entry, canonical isoform): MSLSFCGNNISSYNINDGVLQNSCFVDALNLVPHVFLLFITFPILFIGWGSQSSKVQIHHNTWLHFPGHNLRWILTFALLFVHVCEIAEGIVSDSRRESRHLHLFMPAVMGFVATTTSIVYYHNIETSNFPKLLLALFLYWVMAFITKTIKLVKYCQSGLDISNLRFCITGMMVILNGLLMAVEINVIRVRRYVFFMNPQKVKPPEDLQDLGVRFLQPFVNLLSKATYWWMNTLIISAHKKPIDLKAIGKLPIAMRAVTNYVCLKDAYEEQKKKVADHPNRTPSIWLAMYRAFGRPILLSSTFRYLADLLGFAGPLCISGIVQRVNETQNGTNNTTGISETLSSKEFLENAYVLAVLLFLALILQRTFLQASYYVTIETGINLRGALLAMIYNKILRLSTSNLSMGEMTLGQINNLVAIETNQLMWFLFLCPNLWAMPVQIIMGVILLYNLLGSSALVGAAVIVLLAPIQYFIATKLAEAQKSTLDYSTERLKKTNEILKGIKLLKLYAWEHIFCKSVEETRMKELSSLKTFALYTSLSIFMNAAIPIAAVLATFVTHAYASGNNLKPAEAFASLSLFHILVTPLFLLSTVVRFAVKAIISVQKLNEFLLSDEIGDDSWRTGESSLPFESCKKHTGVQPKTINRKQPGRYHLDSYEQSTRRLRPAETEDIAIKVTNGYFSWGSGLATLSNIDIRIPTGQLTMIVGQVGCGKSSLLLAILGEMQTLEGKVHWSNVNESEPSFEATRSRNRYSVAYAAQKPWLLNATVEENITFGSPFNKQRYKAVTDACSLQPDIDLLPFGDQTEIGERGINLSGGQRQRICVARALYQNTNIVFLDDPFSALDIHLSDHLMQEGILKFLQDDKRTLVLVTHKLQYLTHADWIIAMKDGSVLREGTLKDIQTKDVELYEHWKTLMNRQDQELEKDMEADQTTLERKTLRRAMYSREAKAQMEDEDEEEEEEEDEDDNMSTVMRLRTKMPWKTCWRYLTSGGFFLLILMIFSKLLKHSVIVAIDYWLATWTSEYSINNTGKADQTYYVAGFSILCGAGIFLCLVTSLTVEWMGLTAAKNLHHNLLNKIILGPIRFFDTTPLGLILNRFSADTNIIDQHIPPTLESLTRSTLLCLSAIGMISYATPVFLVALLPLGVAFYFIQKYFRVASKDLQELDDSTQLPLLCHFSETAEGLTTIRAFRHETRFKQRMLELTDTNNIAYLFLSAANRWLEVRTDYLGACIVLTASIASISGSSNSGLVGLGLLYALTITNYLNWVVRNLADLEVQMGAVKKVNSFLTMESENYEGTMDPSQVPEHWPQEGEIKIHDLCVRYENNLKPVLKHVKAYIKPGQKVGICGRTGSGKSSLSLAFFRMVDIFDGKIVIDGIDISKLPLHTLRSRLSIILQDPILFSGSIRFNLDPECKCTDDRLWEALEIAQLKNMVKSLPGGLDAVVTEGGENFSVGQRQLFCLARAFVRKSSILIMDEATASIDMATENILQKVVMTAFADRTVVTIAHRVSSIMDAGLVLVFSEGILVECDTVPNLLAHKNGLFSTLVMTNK

| SMILES | pEC50 [1] | pEC50 [3] | Efficacy [4] [%] | Efficacy [5] [%] | Efficacy [6] [%] | Activity [7] | other results |
| --- | --- | --- | --- | --- | --- | --- | --- |
| CCC(C)(C)NC(=NC#N)Nc1cccnc1 | 7.28 | 7.07 |  |  |  |  | pEC50 [2]: 7.66 |
| CCc1cc(C#N)ccc1Nc1c(N[C@H](C)C(C)(C)C)c(=O)c1=O | 5.63 | 6.17 | 71 | 94 | 100 |  | pEC50 [2]: 6.99 |
| CCC(C)(C)/N=C(\NC#N)Nc1cccnc1 |  |  | 101 | 99 | 100 |  |  |
| C[C@](O)(C(=O)Nc1ccc(C(=O)c2ccccc2)cc1)C(F)(F)F |  |  | 100 | 99 | 100 |  |  |
| CC[C@H]1OCC(O)=C2C1=NC1=C(C(=O)COC1)[C@H]2c1ccc(Cl)c(Cl)c1 (racemic) |  |  | 58 |  |  | Partial agonist |  |
| CC1(C)Oc2ccc(C#N)cc2[C@H](N2CCCC2=O)[C@H]1O (single isomer, unassigned) |  |  | 83 | 99 | 100 |  |  |
| C[C@@H]1OCC2=C(C1=O)[C@@H](c1ccc(F)c(Br)c1)C1=C(O)OCC1=N2 (stereo in doubt; 7a) |  |  | 17 |  |  | Partial agonist |  |
| C[C@@H]1OCC2=C(C1=O)[C@H](c1ccc(F)c(Br)c1)C1=C(O)OCC1=N2 (stereo in doubt; 8a) |  |  | 15 |  |  | Partial agonist |  |
| C[C@@H]1OCC2=C(C1=O)[C@H](c1ccc(F)c(Br)c1)C1=C(O)OCC1=N2 (stereo in doubt; 8b) |  |  | 16 |  |  | Partial agonist |  |
| CC[C@H]1OCC(O)=C2C1=NC1=C(C(=O)COC1)[C@H]2c1ccc(Cl)c(Cl)c1 (stereo in doubt; 74b) [listing 1 of 2 here] | 6.77 | 5.64 |  |  |  |  | pEC50 [2]: 7.26 |
| CC[C@H]1OCC(O)=C2C1=NC1=C(C(=O)COC1)[C@H]2c1ccc(Cl)c(Cl)c1 (stereo in doubt; 74b) [listing 2 of 2 here] |  |  | 57 | 41 | 92 | Partial agonist |  |
| CC[C@H]1OCC(O)=C2C1=NC1=C(C(=O)COC1)[C@H]2c1ccc(Br)c(Cl)c1 (stereo in doubt; 76b) [listing 1 of 2 here] | 6.61 | 4.87 |  |  |  |  | pEC50 [2]: 6.61 |
| CC[C@H]1OCC(O)=C2C1=NC1=C(C(=O)COC1)[C@H]2c1ccc(Br)c(Cl)c1 (stereo in doubt; 76b) [listing 2 of 2 here] |  |  | 37 | 38 | 97 | Partial agonist |  |

More lines, main results first:

| pEC50 [1] | pEC50 [3] | Efficacy [4] [%] | Efficacy [5] [%] | Efficacy [6] [%] | Activity [7] | SMILES | other results |
| --- | --- | --- | --- | --- | --- | --- | --- |
|  |  | 36 | 90 |  | Partial agonist | CCC[C@H]1OC(O)=C2C1=NC1=C(C(=O)COC1)[C@H]2c1ccc(F)c(Br)c1 (racemic) | Activity [8]: Agonist |
|  |  | 40 | 88 |  | Partial agonist | CC[C@H]1OC(O)=C2C1=NC1=C(C(=O)COC1)[C@H]2c1ccc(F)c(Br)c1 (racemic) | Activity [8]: Agonist |
|  |  | 30 |  |  | Partial agonist | CC[C@H]1OCC(O)=C2C1=NC1=C(C(=O)COC1)[C@H]2c1ccc(F)c(Br)c1 (racemic) |  |
|  |  | 30 |  |  | Partial agonist | CC[C@H]1OCC(O)=C2C1=NC1=C(C(=O)COC1)[C@H]2c1ccc(F)c(Cl)c1 (racemic) |  |
| 7.56 | 6.89 | 83 | 74 |  |  | CC(C)C[C@@H]1OC(O)=C2C1=NC1=C(C(=O)COC1)[C@H]2c1ccc(F)c(Br)c1 (relative stereo) |  |
|  |  | 15 | 100 |  | Partial agonist | CC[C@H]1OC(O)=C2C1=NC1=C(C(=O)CSC1)[C@H]2c1ccc(F)c(Br)c1 (relative stereo) | Activity [8]: Agonist |
| 7.43 | 6.67 |  |  |  |  | O=C1COCC2=C1C(c1ccc(F)c(Br)c1)C1=C(O)OCC1=N2 (stereo in doubt; 6b) [listing 1 of 2 here] | pEC50 [2]: 9.17 |
|  |  | 101 | 88 | 100 |  | O=C1COCC2=C1C(c1ccc(F)c(Br)c1)C1=C(O)OCC1=N2 (stereo in doubt; 6b) [listing 2 of 2 here] |  |
| 6.77 | 6.55 |  |  |  |  | CC[C@H]1OC(O)=C2C1=NC1=C(C(=O)COC1)[C@H]2c1ccc(F)c(Br)c1 (stereo in doubt; 21b) [listing 1 of 2 here] | pEC50 [2]: 7.72 |
|  |  | 46 | 77 | 96 | Partial agonist | CC[C@H]1OC(O)=C2C1=NC1=C(C(=O)COC1)[C@H]2c1ccc(F)c(Br)c1 (stereo in doubt; 21b) [listing 2 of 2 here] |  |
| 7.56 | 6.29 |  |  |  |  | CCC[C@H]1OC(O)=C2C1=NC1=C(C(=O)COC1)[C@H]2c1ccc(F)c(Br)c1 (stereo in doubt; 23b) [listing 1 of 2 here] | Activity [9]: 46.7%; Activity [10]: 16%; Activity [11]: 49.7%; Activity [12]: 5.1%; Activity [13]: 37.4%; Activity [14]: 43.8%; Activity [15]: 93.1%; Activity [16]: 40.7%; Activity [17]: 19.1%; Activity [18]: 9.6%; pEC50 [2]: 7.54; Activity [19]: 22.6%; Activity [20]: 4.2%; Activity [21]: 23.6%; Activity [22]: 31.9% |
|  |  | 45 | 34 | 99 | Partial agonist | CCC[C@H]1OC(O)=C2C1=NC1=C(C(=O)COC1)[C@H]2c1ccc(F)c(Br)c1 (stereo in doubt; 23b) [listing 2 of 2 here] |  |
| 6.07 | 5.78 |  |  |  |  | CCCC[C@H]1OC(O)=C2C1=NC1=C(C(=O)COC1)[C@H]2c1ccc(F)c(Br)c1 (stereo in doubt; 29b) [listing 1 of 2 here] | pEC50 [2]: 6.48 |
|  |  | 68 | 51 | 100 |  | CCCC[C@H]1OC(O)=C2C1=NC1=C(C(=O)COC1)[C@H]2c1ccc(F)c(Br)c1 (stereo in doubt; 29b) [listing 2 of 2 here] |  |
|  |  | 34 |  |  | Partial agonist | CC[C@H]1OC(O)=C2C1=NC1=C(C(=O)C(C)(C)OC1)[C@H]2c1ccc(F)c(Br)c1 (stereo in doubt; 36b) |  |
|  |  | 39 | 66 |  | Partial agonist | CCC[C@H]1OC(O)=C2C1=NC1=C(C(=O)COC1)[C@H]2c1ccc(F)c(Cl)c1 (stereo in doubt; 39b) |  |
| 6.77 | 5.69 |  |  |  |  | CC[C@H]1OCC(O)=C2C1=NC1=C(C(=O)COC1)[C@H]2c1ccc(F)c(Br)c1 (stereo in doubt; 71a) [listing 1 of 2 here] | pEC50 [2]: 6.89 |
|  |  | 40 | 54 | 98 | Partial agonist | CC[C@H]1OCC(O)=C2C1=NC1=C(C(=O)COC1)[C@H]2c1ccc(F)c(Br)c1 (stereo in doubt; 71a) [listing 2 of 2 here] |  |

Reference: ChEMBL document CHEMBL1137338, “Effects of substitution on 9-(3-bromo-4-fluorophenyl)-5,9-dihydro-3H,4H-2,6-dioxa-4- azacyclopenta[b]naphthalene-1,8-dione, a dihydropyridine ATP-sensitive potassium channel opener” (J Med Chem, 2006)
